Reference: ChEMBL document CHEMBL4152256, “Structure-activity relationship of new antimalarial 1-aryl-3-susbtituted propanol derivatives: Synthesis, preliminary toxicity profiling, parasite life cycle stage studies, target exploration, and targeted delivery” (Eur J Med Chem, 2018)
Activity calls are given as the source filed them. The rule behind the calls is not given here.

Assays:
[1] = Genotoxicity in Salmonella typhimurium TA1535 harboring pSK1002 assessed as umu gene induction at 0.0002 mg/ml in absence of Sprague-Dawley rat liver S9 fraction after by SOS/umu assay relative to control; format: toxicity, organism-based; conditions: salmonella enterica subsp. enterica serovar typhimurium, read-out: FC
[2] = Cytotoxicity against human HepG2A16 cells by MTT assay; format: cell-based; conditions: HepG2A16 cells
Summary of the method: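 MTT viability assay on HepG2-A16 cells, giving CC50 values.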

[3] = Genotoxicity in Salmonella typhimurium TA1535 harboring pSK1002 assessed as umu gene induction at 0.0005 mg/ml in absence of Sprague-Dawley rat liver S9 fraction after by SOS/umu assay relative to control; format: toxicity, organism-based; conditions: salmonella enterica subsp. enterica serovar typhimurium, read-out: FC
[4] = Genotoxicity in Salmonella typhimurium TA1535 harboring pSK1002 assessed as survival at 0.0005 mg/ml in absence of Sprague-Dawley rat liver S9 fraction after by SOS/umu assay relative to control; format: toxicity, organism-based; conditions: salmonella enterica subsp. enterica serovar typhimurium, read-out: Survival
[5] = Genotoxicity in Salmonella typhimurium TA1535 harboring pSK1002 assessed as umu gene induction at 0.0002 mg/ml in presence of Sprague-Dawley rat liver S9 fraction after by SOS/umu assay relative to control; format: toxicity, organism-based; conditions: salmonella enterica subsp. enterica serovar typhimurium, read-out: FC
[6] = test system: Plasmodium falciparum; assay: Antiplasmodial activity against multidrug-resistant Plasmodium falciparum FCR-3 by [3H]-hypoxanthine incorporation assay; format: functional, organism-based, FCR-3/Gambia; conditions: Plasmodium falciparum, FCR-3/Gambia
Summary of the method: (§1)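 Blood-stage P. falciparum 3D7 and FCR-3 were tested by a modified [3H]-hypoxanthine incorporation assay. Chloroquine was the reference in all runs.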

[7] = Genotoxicity in Salmonella typhimurium TA1535 harboring pSK1002 assessed as survival at 0.002 mg/ml in presence of Sprague-Dawley rat liver S9 fraction after by SOS/umu assay relative to control; format: toxicity, organism-based; conditions: salmonella enterica subsp. enterica serovar typhimurium, read-out: Survival
[8] = Genotoxicity in Salmonella typhimurium TA1535 harboring pSK1002 assessed as survival at 0.002 mg/ml in absence of Sprague-Dawley rat liver S9 fraction after by SOS/umu assay relative to control; format: toxicity, organism-based; conditions: salmonella enterica subsp. enterica serovar typhimurium, read-out: Survival
[9] = Genotoxicity in Salmonella typhimurium TA1535 harboring pSK1002 assessed as umu gene induction at 0.004 mg/ml in absence of Sprague-Dawley rat liver S9 fraction after by SOS/umu assay relative to control; format: toxicity, organism-based; conditions: salmonella enterica subsp. enterica serovar typhimurium, read-out: FC
[10] = Selectivity index, ratio of CC50 for human HepG2A16 cells by MTT assay to IC50 for multidrug-resistant Plasmodium falciparum FCR-3; format: toxicity; conditions: HepG2A16 cells, read-out: Ratio CC50/IC50
Summary of the method: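 HepG2-A16 human hepatoma cells were tested by MTT viability assay to give CC50. Blood-stage activity was measured against the multidrug-resistant P. falciparum FCR-3 strain by [3H]-hypoxanthine incorporation to give IC50. SI = CC50 HepG2 / FCR-3 IC50.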

[11] = Genotoxicity in Salmonella typhimurium TA1535 harboring pSK1002 assessed as umu gene induction at 0.001 mg/ml in absence of Sprague-Dawley rat liver S9 fraction after by SOS/umu assay relative to control; format: toxicity, organism-based; conditions: salmonella enterica subsp. enterica serovar typhimurium, read-out: FC
[12] = Genotoxicity in Salmonella typhimurium TA1535 harboring pSK1002 assessed as survival at 0.004 mg/ml in absence of Sprague-Dawley rat liver S9 fraction after by SOS/umu assay relative to control; format: toxicity, organism-based; conditions: salmonella enterica subsp. enterica serovar typhimurium, read-out: Survival
[13] = Genotoxicity in Salmonella typhimurium TA1535 harboring pSK1002 assessed as survival at 0.0002 mg/ml in absence of Sprague-Dawley rat liver S9 fraction after by SOS/umu assay relative to control; format: toxicity, organism-based; conditions: salmonella enterica subsp. enterica serovar typhimurium, read-out: Survival
[14] = Genotoxicity in Salmonella typhimurium TA1535 harboring pSK1002 assessed as survival at 0.001 mg/ml in absence of Sprague-Dawley rat liver S9 fraction after by SOS/umu assay relative to control; format: toxicity, organism-based; conditions: salmonella enterica subsp. enterica serovar typhimurium, read-out: Survival
[15] = Genotoxicity in Salmonella typhimurium TA1535 harboring pSK1002 assessed as umu gene induction at 0.002 mg/ml in presence of Sprague-Dawley rat liver S9 fraction after by SOS/umu assay relative to control; format: toxicity, organism-based; conditions: salmonella enterica subsp. enterica serovar typhimurium, read-out: FC
[16] = Genotoxicity in Salmonella typhimurium TA1535 harboring pSK1002 assessed as survival at 0.0002 mg/ml in presence of Sprague-Dawley rat liver S9 fraction after by SOS/umu assay relative to control; format: toxicity, organism-based; conditions: salmonella enterica subsp. enterica serovar typhimurium, read-out: Survival
[17] = test system: Plasmodium falciparum; assay: Antiplasmodial activity against chloroquine-sensitive Plasmodium falciparum 3D7 by [3H]-hypoxanthine incorporation assay; format: functional, organism-based; conditions: Plasmodium falciparum, 3D7; summary of the method: as §1
[18] = Solubility of the compound in DSPC:cholesterol:DSPE-PEG2000-Mal:DOPE-Rho lipid mixture at 250 uM; format: physicochemical
Summary of the method: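 Compound added at 250 µM drug to the initial liposome lipid mixture (10 mM total lipid); precipitation and UV-visible absorbance above 300 nm assessed after encapsulation, removal of unencapsulated material and extraction with 1% w/v SDS in RPMI-A.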

[19] = Genotoxicity in Salmonella typhimurium TA1535 harboring pSK1002 assessed as umu gene induction at 0.001 mg/ml in presence of Sprague-Dawley rat liver S9 fraction after by SOS/umu assay relative to control; format: toxicity, organism-based; conditions: salmonella enterica subsp. enterica serovar typhimurium, read-out: FC
[20] = Genotoxicity in Salmonella typhimurium TA1535 harboring pSK1002 assessed as survival at 0.004 mg/ml in presence of Sprague-Dawley rat liver S9 fraction after by SOS/umu assay relative to control; format: toxicity, organism-based; conditions: salmonella enterica subsp. enterica serovar typhimurium, read-out: Survival
[21] = Genotoxicity in Salmonella typhimurium TA1535 harboring pSK1002 assessed as umu gene induction at 0.002 mg/ml in absence of Sprague-Dawley rat liver S9 fraction after by SOS/umu assay relative to control; format: toxicity, organism-based; conditions: salmonella enterica subsp. enterica serovar typhimurium, read-out: FC
[22] = Genotoxicity in Salmonella typhimurium TA1535 harboring pSK1002 assessed as umu gene induction at 0.0005 mg/ml in presence of Sprague-Dawley rat liver S9 fraction after by SOS/umu assay relative to control; format: toxicity, organism-based; conditions: salmonella enterica subsp. enterica serovar typhimurium, read-out: FC
[23] = Genotoxicity in Salmonella typhimurium TA1535 harboring pSK1002 assessed as survival at 0.0005 mg/ml in presence of Sprague-Dawley rat liver S9 fraction after by SOS/umu assay relative to control; format: toxicity, organism-based; conditions: salmonella enterica subsp. enterica serovar typhimurium, read-out: Survival
[24] = Genotoxicity in Salmonella typhimurium TA1535 harboring pSK1002 assessed as survival at 0.001 mg/ml in presence of Sprague-Dawley rat liver S9 fraction after by SOS/umu assay relative to control; format: toxicity, organism-based; conditions: salmonella enterica subsp. enterica serovar typhimurium, read-out: Survival
[25] = Genotoxicity in Salmonella typhimurium TA1535 harboring pSK1002 assessed as umu gene induction at 0.004 mg/ml in presence of Sprague-Dawley rat liver S9 fraction after by SOS/umu assay relative to control; format: toxicity, organism-based; conditions: salmonella enterica subsp. enterica serovar typhimurium, read-out: FC
[26] = test system: Plasmodium berghei; assay: Antiplasmodial activity against Plasmodium berghei ANKA infected in mouse assessed as inhibition of parasitemia at 50 mg/kg/day, po for 4 consecutive days starting from 2 hrs post infection by MSF assay relative to control; format: functional
Summary of the method: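 Swiss male mice (20 ± 2 g) infected ip with 10^7 P. berghei ANKA parasitized cells (day 0). Five per group dosed orally 2 h after infection and daily on days 0–3. Test compounds at 50 mg/kg/day in water:DMSO; chloroquine diphosphate at 3 mg/kg/day; vehicle controls. Parasitemia measured on day 4 by MSF assay; survival checked daily.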

[27] = test system: Plasmodium berghei; assay: Antiplasmodial activity against Plasmodium berghei ANKA infected in mouse assessed as mouse survival time at 50 mg/kg/day, po for 4 consecutive days starting from 2 hrs post infection by MSF assay; format: functional
Summary of the method: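 Swiss male mice (20 ± 2 g) infected i.p. with 10^7 P. berghei ANKA parasitized cells in 0.1 mL 0.9% saline (day 0). Oral dosing began 2 h post-infection and continued daily on days 0–3, five mice per batch. Test drugs were given at 50 mg/kg/day in water:DMSO and chloroquine diphosphate at 3 mg/kg/day; a vehicle control was included. Survival was checked daily, and parasitemia was read on day 4 by modified MSF assay.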

Structure (SMILES) | fold induction at 0.0002 mg/ml [1] | CC50 [2] [µM] | fold induction at 0.0005 mg/ml [3] | viability at 0.0005 mg/ml [4] [%] | fold induction at 0.0002 mg/ml [5] | IC50 [6] [µM] | viability at 0.002 mg/ml [7] [%] | viability at 0.002 mg/ml [8] [%] | fold induction at 0.004 mg/ml [9] | selectivity ratio [10] | fold induction at 0.001 mg/ml [11] | viability at 0.004 mg/ml [12] [%] | viability at 0.0002 mg/ml [13] [%] | viability at 0.001 mg/ml [14] [%] | fold induction at 0.002 mg/ml [15] | viability at 0.0002 mg/ml [16] [%] | IC50 [17] [µM] | solubility [18] | fold induction at 0.001 mg/ml [19] | viability at 0.004 mg/ml [20] [%] | also measured
OC(CCN1CCN(C(c2ccccc2)c2ccccc2)CC1)c1ccc(F)c(Cl)c1 (configuration not stated) | 0.8 | 269 | 0.9 | 117 | 1 | 1.39 | 73.1 | 103 | 0.8 | 194 | 1 | 119 | 110 | 105 | 1.1 | 92.3 | 5.11 | Insoluble | 0.5 | 87.7 | fold induction at 0.002 mg/ml [21]: 1; fold induction at 0.0005 mg/ml [22]: 0.9; viability at 0.0005 mg/ml [23]: 97.7%; viability at 0.001 mg/ml [24]: 91.4%; fold induction at 0.004 mg/ml [25]: 1.2
OC(CCN1CCN(C(c2ccccc2)c2ccccc2)CC1)c1ccc(F)cc1 (configuration not stated) | 1.1 | 252 | 1 | 100 | 1 | 0.62 | 89.6 | 95.9 | 1 | 406 | 1 | 97.8 | 102 | 94.9 | 1.1 | 101 | 1.08 | Insoluble | 1 | 87 | inhibition [26]: inactive; fold induction at 0.002 mg/ml [21]: 1.5; MSD [27]: 8 days; fold induction at 0.0005 mg/ml [22]: 1.1; viability at 0.0005 mg/ml [23]: 86.4%; viability at 0.001 mg/ml [24]: 95.7%; fold induction at 0.004 mg/ml [25]: 1
